Source: ChEMBL document CHEMBL1667771, “The discovery of furo[2,3-c]pyridine-based indanone oximes as potent and selective B-Raf inhibitors” (Bioorg Med Chem Lett, 2011)

Legend:
[1] = molecular target: T1, Cytochrome P450 1A2 (Homo sapiens, UniProt P05177); experiment: Inhibition of CYP1A2; assay type: ADME
T1 sequence (P05177 whole entry): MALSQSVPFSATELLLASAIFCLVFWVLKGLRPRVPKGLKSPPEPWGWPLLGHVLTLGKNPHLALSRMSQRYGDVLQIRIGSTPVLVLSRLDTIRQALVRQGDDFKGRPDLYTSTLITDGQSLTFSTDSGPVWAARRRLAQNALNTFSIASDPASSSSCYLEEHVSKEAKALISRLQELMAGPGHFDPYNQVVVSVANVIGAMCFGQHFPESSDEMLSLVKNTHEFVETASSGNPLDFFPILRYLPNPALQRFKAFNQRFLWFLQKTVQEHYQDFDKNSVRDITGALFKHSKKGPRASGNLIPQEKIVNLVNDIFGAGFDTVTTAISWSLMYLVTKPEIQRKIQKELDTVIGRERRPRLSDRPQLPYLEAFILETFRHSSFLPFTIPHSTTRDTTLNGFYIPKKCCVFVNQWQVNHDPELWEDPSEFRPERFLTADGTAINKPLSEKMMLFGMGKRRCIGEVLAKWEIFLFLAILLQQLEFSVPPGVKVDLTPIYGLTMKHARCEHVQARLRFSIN

[2] = molecular target: Cytochrome P450 2C19 (Homo sapiens, UniProt P33261); experiment: Inhibition of CYP2C19; assay type: ADME
[3] = molecular target: T2, Serine/threonine-protein kinase B-raf (Homo sapiens, UniProt P15056, V600E); experiment: Inhibition of B-Raf V600E mutant
[4] = molecular target: Cytochrome P450 3A4 (Homo sapiens, UniProt P08684); experiment: Inhibition of CYP3A4; assay type: ADME
[5] = molecular target: T2, Serine/threonine-protein kinase B-raf; experiment: Inhibition of B-Raf V600E mutant assessed as inhibition of phosphorylated ERK production by cell based assay
Procedure, shortened: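 Cell-based readout of phospho-ERK production. The IC50 is the average of three experiments.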

[6] = Permeability of the compound across human Caco2 cells; assay type: ADME, cell-based; conditions: caco-2, read-out: permeability
Procedure, shortened: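 Caco-2 permeability is reported as a class: low (<2 × 10^-6 cm/s), medium (2–8 × 10^-6 cm/s), high (>8 × 10^-6 cm/s).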

[7] = Aqueous solubility of the compound at pH 6.5; assay type: physicochemical
[8] = test system: Caco-2; experiment: Permeability ratio of the compound across human Caco2 cells; assay type: ADME, cell-based

T2 sequence (P15056 2-766 V600E limits assumed): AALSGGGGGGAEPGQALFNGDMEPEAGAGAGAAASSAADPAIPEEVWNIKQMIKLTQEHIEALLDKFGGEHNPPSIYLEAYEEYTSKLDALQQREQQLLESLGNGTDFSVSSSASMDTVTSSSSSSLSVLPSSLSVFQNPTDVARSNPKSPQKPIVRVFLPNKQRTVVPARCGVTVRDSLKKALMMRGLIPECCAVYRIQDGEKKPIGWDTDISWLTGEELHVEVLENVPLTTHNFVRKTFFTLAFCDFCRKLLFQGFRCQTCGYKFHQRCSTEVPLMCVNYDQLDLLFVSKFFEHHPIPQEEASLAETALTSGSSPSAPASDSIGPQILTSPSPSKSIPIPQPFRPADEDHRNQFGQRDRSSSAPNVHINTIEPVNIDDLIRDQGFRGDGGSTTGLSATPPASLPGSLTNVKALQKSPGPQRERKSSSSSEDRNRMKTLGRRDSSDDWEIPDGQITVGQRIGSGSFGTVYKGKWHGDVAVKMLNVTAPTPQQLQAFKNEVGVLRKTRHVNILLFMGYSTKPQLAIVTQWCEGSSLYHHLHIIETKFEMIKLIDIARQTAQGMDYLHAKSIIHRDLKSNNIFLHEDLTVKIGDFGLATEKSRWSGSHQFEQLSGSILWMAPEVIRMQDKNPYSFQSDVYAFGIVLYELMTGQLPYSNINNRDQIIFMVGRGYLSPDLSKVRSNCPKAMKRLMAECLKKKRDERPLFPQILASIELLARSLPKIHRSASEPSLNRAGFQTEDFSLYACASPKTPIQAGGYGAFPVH
Chain of Cytochrome P450 3A4 (P08684 whole entry): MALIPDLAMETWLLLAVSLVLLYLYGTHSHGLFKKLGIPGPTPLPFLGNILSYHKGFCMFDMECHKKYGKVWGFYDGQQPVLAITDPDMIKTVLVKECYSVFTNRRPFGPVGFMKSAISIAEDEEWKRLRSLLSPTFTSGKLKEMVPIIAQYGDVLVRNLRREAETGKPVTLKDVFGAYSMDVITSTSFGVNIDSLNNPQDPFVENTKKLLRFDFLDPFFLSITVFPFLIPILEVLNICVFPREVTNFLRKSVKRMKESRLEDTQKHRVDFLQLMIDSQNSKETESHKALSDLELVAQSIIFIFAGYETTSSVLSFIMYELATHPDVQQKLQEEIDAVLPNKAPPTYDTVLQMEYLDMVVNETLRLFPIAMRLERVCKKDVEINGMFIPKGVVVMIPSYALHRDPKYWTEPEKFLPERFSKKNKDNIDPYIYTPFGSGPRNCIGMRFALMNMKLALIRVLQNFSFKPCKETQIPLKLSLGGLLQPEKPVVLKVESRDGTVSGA
Chain of Cytochrome P450 2C19 (P33261 whole entry): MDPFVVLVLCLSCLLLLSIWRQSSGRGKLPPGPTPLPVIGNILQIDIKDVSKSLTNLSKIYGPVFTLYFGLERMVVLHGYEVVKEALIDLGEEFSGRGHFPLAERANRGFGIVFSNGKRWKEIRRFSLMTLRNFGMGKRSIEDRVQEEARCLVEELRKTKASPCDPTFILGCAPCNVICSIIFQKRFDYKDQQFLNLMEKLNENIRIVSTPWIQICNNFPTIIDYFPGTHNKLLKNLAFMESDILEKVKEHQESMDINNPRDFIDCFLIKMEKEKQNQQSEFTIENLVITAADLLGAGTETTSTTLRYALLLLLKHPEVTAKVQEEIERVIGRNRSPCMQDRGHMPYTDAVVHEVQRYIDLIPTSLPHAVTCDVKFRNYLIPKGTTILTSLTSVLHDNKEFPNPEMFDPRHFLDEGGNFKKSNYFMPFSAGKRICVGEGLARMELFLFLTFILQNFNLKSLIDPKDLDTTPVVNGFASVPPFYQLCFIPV

Structure (SMILES) | IC50 [3] | IC50 [5] | other results
CCOC(=O)c1oc2cnccc2c1Nc1ccc2c(c1)CC/C2=N/O | < 0.002 µM | 0.03 µM | IC50 [1]: > 25 µM; IC50 [2]: 1.18 µM; IC50 [4]: 8.3 µM
NCc1ccc(Nc2c(-c3ccccc3)nc3cnccn23)cc1 | 1.4 µM | – | –
Clc1ccc(Nc2c(-c3ccccc3)nc3cnccn23)cc1 | 0.57 µM | 76 µM | –
Cc1nc2cnccn2c1Nc1ccc(Cl)cc1 | 1.2 µM | – | –
CCOC(=O)c1nc2cnccn2c1Nc1ccc2c(c1)CC/C2=N\O | 0.016 µM | 3.1 µM | –
O/N=C1/CCc2cc(Nc3c(-c4ccccc4)nc4cnccn34)ccc21 | 0.035 µM | 19 µM | –
O/N=C1/CCc2cc(Nc3c(-c4cccnc4)nc4cnccn34)ccc21 | 0.047 µM | 16 µM | –
O/N=C1/CCc2cc(Nc3c(-c4ccco4)nc4cnccn34)ccc21 | 0.004 µM | 1.4 µM | –
CCOC(=O)c1sc2cnccc2c1Nc1ccc2c(c1)CC/C2=N/O | 0.003 µM | 0.28 µM | IC50 [1]: 0.616 µM; IC50 [2]: 0.129 µM; IC50 [4]: 0.05 µM
CN(C)C(=O)c1sc2cnccc2c1Nc1ccc2c(c1)CC/C2=N/O | 0.04 µM | 5.8 µM | –
CN(C)CCNC(=O)c1sc2cnccc2c1Nc1ccc2c(c1)CC/C2=N/O | 0.052 µM | 8.2 µM | –
O/N=C1/CCc2cc(Nc3csc4cnccc34)ccc21 | 0.032 µM | 7.3 µM | –
O/N=C1/CCc2cc(Nc3c(-c4ccccc4)sc4cnccc34)ccc21 | 0.003 µM | 1.5 µM | –
O/N=C1/CCc2cc(Nc3c(-c4cccnc4)sc4cnccc34)ccc21 | 0.003 µM | 0.17 µM | –
CCCC(=O)c1sc2cnccc2c1Nc1ccc2c(c1)CC/C2=N/O | < 0.002 µM | 0.14 µM | –
CN(C)C(=O)c1oc2cnccc2c1Nc1ccc2c(c1)CC/C2=N\O | 0.005 µM | 0.34 µM | –
CN(C)CCNC(=O)c1oc2cnccc2c1Nc1ccc2c(c1)CC/C2=N\O | 0.002 µM | 0.04 µM | Papp [6]: > 8 ×10⁻⁶ cm/s; solubility [7]: > 1000 µg/mL; Ratio [8]: 0.9
Cc1ccc(-c2oc3cnccc3c2Nc2ccc3c(c2)CC/C3=N\O)cc1 | 0.003 µM | 2 µM | –
O/N=C1\CCc2cc(Nc3c(-c4ccccn4)oc4cnccc34)ccc21 | < 0.002 µM | 0.15 µM | –
O/N=C1/CCc2cc(Nc3c(-c4cccnc4)oc4cnccc34)ccc21 | < 0.002 µM | 0.96 µM | –
Cc1cc(-c2oc3cnccc3c2Nc2ccc3c(c2)CC/C3=N\O)no1 | < 0.002 µM | 0.365 µM | –
O/N=C1\CCc2cc(Nc3c(-c4ncccn4)oc4cnccc34)ccc21 | 0.0002 µM | 0.005 µM | Papp [6]: > 8 ×10⁻⁶ cm/s; Ratio [8]: 0.9
Oc1cc(-c2nc(-c3ccccc3)[nH]c2-c2ccncc2)ccc1Cl | 0.01 µM | – | –
